HCT116 PTEN-null: PTEN-deleted cell growth suppression; HCT116 PTEN-null viability, CellTiter-Glo, 60 h; stronger effect = lower value; viability, % at 10 µM; 1.2% of 140,000 active; AID 827;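 active = viability at or below a set limit, 4 SD under the median of all tested compounds, cut at about 3.7% in these data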;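 also: PTEN knockout HCT116 line with beta catenin targeted HCT116 as companion control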
H69AR growth 86K: blocks growth of human H69AR lung tumor cells. viability, % at 10 µM. 6% of 85,000 active. H69AR lung tumor viability, ATP luminescence, 72 h; stronger effect = lower value;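 active = viability at or below 40%; inactive = viability above 40%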;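 also: multidrug resistant small cell line overexpressing MRP-1 efflux transporter; 100% = mean luminescence of untreated control wells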
HUVEC prolif 384: inhibitors of human endothelial cell proliferation | 1.1% of 86,000 active | HUVEC proliferation, CellTiter-Glo luminescence, 72 h; stronger effect = lower value | AID 648 | viability, % at 10 µM (by protocol);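 active = viability at or below 30%; inactive = viability above 30%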;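 also: 100% = median luminescence of DMSO-only cell control wells on each plate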
bCat KO growth: beta-catenin-lacking colon tumor cell growth suppression; 1.5% of 140,000 active; AID 818; viability, % at 10 µM; HCT116 beta-catenin knockout viability, CellTiter-Glo, 60 h; stronger effect = lower value;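 active = viability at or under a set limit, the compound median less 4 SD, cut at about 6% in these data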;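 also: 0% = Hyamine 1622 control at 20 µM and 100% = untreated cell control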
Lung fibro prol: blocks proliferation of human lung fibroblasts. viability, % at 10 µM. LL 47 human lung fibroblast viability, ATP luminescence; stronger effect = lower value. 1.1% of 85,000 active;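 active = viability at or below 50% in the single dose screen; inactive = viability above 50%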;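 also: compound exposure lasted 72 h before the ATP readout; 100% = median luminescence of untreated cell-only wells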
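Signal: luminescent ATP detection, CellTiter-Glo; assay system: LL 47 human lung fibroblasts; input: 1,150 cells/well; incubation: overnight cell rest, 72 h compound treatment at 37 °C; measure: % viability versus median cells-only luminescence; medium: IMEM growth medium with 15% fetal bovine serum; dosing: compound addition at 0.1% DMSO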
The depositor's hits bear a star; . = no result shown. This is one part of a sample in which hits are shown more often than they occur.

SMILES | HCT116 PTEN-null | H69AR growth 86K | HUVEC prolif 384 | bCat KO growth | Lung fibro prol
c1ccc(CSc2nnc(-c3cccnc3)o2)cc1 | 101.0 | 34.1* | 87.2 | 95.9 | 99.9
O=C(N1CCOCC1)N1CCCN(C(=O)N2CCOCC2)CC1 | 102.6 | 36.1* | 91.8 | 103.7 | 100.2
O=C(Oc1ccc2c(c1)OCO2)c1cc2c(s1)CCC2 | 2.1* | 95.6 | 55.0 | 2.6* | 66.1
Cc1ccc(S(=O)(=O)Cc2ccc(C(=O)N3CCCC3)o2)cc1 | 103.1 | 89.9 | 96.5 | 93.6 | 98.1
O=C(Nc1ccc(N2CCOCC2)c(Cl)c1)c1c(F)c(F)c(F)c(F)c1F | 26.2 | 32.4* | 89.8 | 19.8 | 87.1
Cc1cc(=O)oc2cc(OCC3CC(c4ccccc4)=NO3)ccc12 (configuration not stated) | 43.0 | 23.5* | 63.7 | 39.6 | 90.9
Clc1ccc(Cn2ncc3c(NCc4ccccc4)ncnc32)cc1 | 31.4 | 22.5* | 56.7 | 33.8 | 54.6
CCn1c(C)nc2cc(-c3nc4n(n3)Cc3ccccc3-4)ccc21 | 16.5 | 16.2* | 25.6* | 17.2 | 24.2*
COCCNC(=O)CCSc1nc(-c2ccc(OC)cc2)cc(C(F)(F)F)n1 | 82.1 | 67.9 | 93.3 | 94.5 | 106.5
CCOC(=O)c1[nH]c(C)c(C(=O)Nc2cc(OC)ccc2OC)c1C | 19.5 | 27.8* | 55.7 | 17.7 | 59.9
CC(C)CC(C(=O)Nc1oc(-c2ccco2)c(-c2ccco2)c1C#N)N1C(=O)c2ccccc2C1=O (configuration not stated) | 94.6 | 87.3 | 95.4 | 97.0 | 100.9
O=C(Nc1cccc(Cl)c1)Nc1nnc(CSCCOc2ccc(Cl)cc2)s1 | 5.6 | . | . | 4.2* | .
COc1ccc(Cl)cc1N1CCN(CCNC(=O)Nc2ccccc2C)CC1 | 50.4 | 19.2* | 5.3* | 54.8 | 74.6
Cc1nc(Cl)c(C(=O)NC(=O)NCc2ccccc2)c(C)c1Cl | 84.4 | . | . | 89.6 | .
Cc1cc(C)c2nc(C(F)(F)F)c(C#N)c(N)c2c1 | 100.6 | 39.5* | 40.8 | 84.1 | 94.9
CN(C(=O)Cc1noc2ccccc12)c1ccccc1 | 99.1 | . | . | 98.1 | .
CCN(C(=O)CN1CCN(c2ccc(O)cc2)CC1)c1c(N)n(Cc2ccccc2)c(=O)[nH]c1=O | 77.4 | 97.9 | 63.5 | 74.7 | 101.8
O=C1CN(c2nc(-c3ccccc3)c3cc(Cl)ccc3n2)c2ccccc2N1 | 49.2 | . | . | 51.5 | .
Cc1c(C(=O)NCCCN2CCOCC2)oc2c1C1(CCC2)SCCS1 | 90.4 | . | . | 81.6 | .
O=C(NC(=S)NCC1CCCO1)c1ccc([N+](=O)[O-])cc1 (configuration not stated) | 96.5 | . | . | 96.0 | .
CCc1nc(SCCO)c2oc3ccccc3c2n1 | 86.6 | 90.4 | 88.8 | 97.0 | 91.4
O=c1c(Cl)c(Nc2cccc(Cl)c2)cnn1-c1nc2ccccc2s1 | 71.2 | . | . | 76.6 | .
COc1cccc(-c2nc(-c3ccc(NC(=O)c4cccnc4)cc3)no2)c1 | 86.5 | 25.8* | 101.0 | 86.5 | 99.9
CCCCC1=C([O-])C2N=CC=CC2=[N+](c2ccccn2)C1=O (configuration not stated) | 87.9 | . | . | 90.7 | .
O=C(Cc1ccccc1)Nc1ccc(SC(F)F)cc1 | 64.3 | . | . | 49.9 | .
SMILES | HCT116 PTEN-null | H69AR growth 86K | HUVEC prolif 384 | bCat KO growth | Lung fibro prol
CN(C)CCCNC(=O)c1ccc(-c2nc(-c3ccc(Cl)cc3)cs2)cc1 | 1.5* | . | . | 1.3* | .
CCCCNCc1cc(Br)c(OCc2cccs2)c(OC)c1 | 1.3* | . | . | 1.4* | .
Cc1noc(C)c1CSc1nnc2c(C)cc3ccccc3n12 | . | 82.2 | 104.0 | . | 101.6
O=C(CCN1C(=O)C2C3CC(C(Br)C3Br)C2C1=O)OCC(=O)c1ccccc1 (configuration not stated) | 102.2 | . | . | 91.0 | .
CC(OC(=O)c1ccc([N+](=O)[O-])s1)C(=O)Nc1ncc(Cl)cc1Cl (configuration not stated) | 90.6 | . | . | 82.1 | .
Cn1c(N2CCCCC2)nc2c1c(=O)n(Cc1cccc(Br)c1)c(=O)n2C | 67.0 | 34.5* | 99.5 | 89.6 | 98.2
CCOC(=O)c1c(CN2CCN(CCO)CC2)n(C)c2cc(Br)c(OC)cc12 | 41.2 | 16.5* | 45.5 | 54.0 | 71.6
CCc1nc(Nc2ccc3c(c2)OCCO3)c2oc3ccccc3c2n1 | 59.5 | 38.3* | 40.2 | 68.2 | 88.8
COc1ccc(NS(=O)(=O)c2cc(NC(=O)c3cccc(OCc4c(C)noc4C)c3)ccc2OC)cc1 | 70.5 | . | . | 78.5 | .
Cc1ccc(-n2nnnc2CSc2nnc(-c3ccc(O)cc3)o2)cc1 | 88.9 | . | . | 85.8 | .
O=C(/C=C\c1cn(-c2ccccc2)nc1-c1ccccc1)Nc1nccs1 | 1.2* | . | . | 1.6* | .
Cc1nc2c(-c3ccccc3)c(C)nn2c(C)c1CCC(=O)NCc1ccco1 | 102.7 | 65.5 | 92.9 | 95.1 | 92.6
Cc1cc(C2=CC(C)(c3cc(C)oc3C)Nc3nc(C(F)(F)F)nn32)c(C)o1 (configuration not stated) | 83.0 | 3.2* | 66.6 | 79.9 | 79.6
COc1ccccc1OCC(=O)Nc1ccc(S(=O)(=O)Nc2nc(C)cc(C)n2)cc1 | 96.1 | 85.2 | 83.7 | 103.1 | 92.2
O=C(CNC(=O)c1ccccc1)N/N=C/c1ccc([N+](=O)[O-])o1 | 21.2 | . | . | 15.2 | .
Cc1cccc(N2CCN(C(=O)c3ccc(CS(=O)(=O)c4ccccc4C)o3)CC2C)c1 (configuration not stated) | 14.7 | 24.7* | 43.1 | 21.1 | 58.9
S=C(Nc1ccccc1)c1ccccn1 | 9.6 | 1.2* | 93.0 | 30.9 | 96.0
Nc1nonc1C(=O)NCCNCc1c(OCc2ccccc2F)ccc2ccccc12 | 48.5 | 11.7* | 43.3 | 53.6 | 61.0
Cc1ccc(NC(=O)Cn2cccc2)c(C)c1 | 99.8 | 100.0 | 92.6 | 98.9 | 97.0
CC(NC(=O)CSc1nc2c(c(C(F)(F)F)n1)CCc1ccccc1-2)c1ccccc1 (configuration not stated) | 71.7 | 83.6 | 97.5 | 74.8 | 104.6
Cc1nc(NC(=O)CSc2nc3cccnc3n2Cc2ccccc2)sc1C | 88.6 | 17.8* | 32.9 | 76.4 | 50.9
COc1ccc2nc(NC(=O)CSc3nc4ccccc4o3)sc2c1 | 103.3 | 7.1* | 86.3 | 99.1 | 94.9
CCOc1cc(-c2c(C#N)c(N)nc3c2CCCC3C)ccc1O (configuration not stated) | 101.5 | 31.1* | 76.1 | 84.3 | 95.7
CCCCN(CC)c1nc(N)c2c(N)nc(OCC)cc2c1C#N | 74.8 | 33.9* | 79.8 | 71.8 | 82.2
CC12CN3CC(C)(CN(C1)C31C(=O)N(Cc3ccccc3)c3ccccc31)C2=O (configuration not stated) | . | 85.6 | 88.4 | . | 91.8
COc1ccc(/C=C/C(=O)NCCCc2ccccc2)cc1 | 95.4 | . | . | 98.0 | .
COc1ccccc1NC(=O)N1CCc2[nH]c3ccc(Cl)cc3c2C1 | 76.3 | 40.4 | 74.8 | 80.7 | 84.7
CC1=CC(C)(C)Nc2ccc(OC(=O)C(C)N3C(=O)c4ccccc4C3=O)cc21 (configuration not stated) | 1.3* | . | . | 2.0* | .
CCOc1ccc(OCC)c(NC(=O)CN2CCN(c3cccc(C)c3)C(C)C2)c1 (configuration not stated) | 87.9 | 19.3* | 62.9 | 31.9 | 76.2
